Measured values reported in ChEMBL document CHEMBL1914308, “N-fused imidazoles as novel anticancer agents that inhibit catalytic activity of topoisomerase IIα and induce apoptosis in G1/S phase” (J Med Chem, 2011).
Active and inactive are the calls of the source. The rule behind the calls is not given here.

Key:
HEK293 [1] = experiment: Induction of cell cycle arrest in human HEK293 cells assessed as accumulation at G1 phase at 15 uM after 48 hrs by propidium iodide staining-based FACS analysis (reference value: 61 +/- 0.9%); format: functional
HEK293 [2] = experiment: Induction of cell cycle arrest in human HEK293 cells assessed as accumulation at G1 phase at 35 uM after 48 hrs by propidium iodide staining-based FACS analysis (reference value: 61 +/- 0.9%); format: functional
HEK293 [3] = experiment: Induction of cell cycle arrest in human HEK293 cells assessed as accumulation at G1 phase at 25 uM after 48 hrs by propidium iodide staining-based FACS analysis (reference value: 61 +/- 0.9%); format: functional
HEK293 [4] = experiment: Induction of cell cycle arrest in human HEK293 cells assessed as accumulation at S phase at 25 uM after 48 hrs by propidium iodide staining-based FACS analysis (reference value: 16.91 +/- 1.0%); format: functional
HEK293 [5] = experiment: Induction of apoptosis in human HEK293 cells assessed as apoptotic cells at 25 uM after 48 hrs by propidium iodide staining-based FACS analysis (reference value: 4.88 +/- 0.8%); format: functional
HEK293 [6] = experiment: Antimigratory activity against human HEK293 cells at 25 uM after 24 hrs by wound healing assay; format: functional, cell-based
Procedure, shortened: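 Wound healing in HEK 293 monolayer: scratch made with sterile micro tip, cells then cultured with or without 25 μM compound; gap closure followed over time to 24 h. Best of three independent experiments shown.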

Vero = experiment: Anticlonogenic activity against african green monkey Vero cells assessed as inhibition of colony formation of cells at 20 to 100 uM after 48 hrs by crystal violet staining; format: cell-based; conditions: chlorocebus sabaeus
Procedure, shortened: (§1)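 Clonogenic survival in HEK 293 and Vero cells, 48 h exposure at graded concentrations; % survival plotted; mean ± SD of three independent experiments. Cells grown in DMEM with 10% FBS and 1% antibiotic at 37 °C, 5% CO2; compound diluted from 100 mM DMSO stock into DMEM, added at 60–70% confluence.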

[7] = molecular target: T1, DNA topoisomerase 2-alpha (Homo sapiens, UniProt P11388); experiment: Inhibition of etoposide poisoning activity against human recombinant DNA topoisomerase 2alpha assessed as enhancement of in relaxation of supercoiled plasmid pBR322 DNA at 200 uM after 30 mins by agarose gel electrophoresis in presence of etoposide
T1 sequence (P11388 whole entry): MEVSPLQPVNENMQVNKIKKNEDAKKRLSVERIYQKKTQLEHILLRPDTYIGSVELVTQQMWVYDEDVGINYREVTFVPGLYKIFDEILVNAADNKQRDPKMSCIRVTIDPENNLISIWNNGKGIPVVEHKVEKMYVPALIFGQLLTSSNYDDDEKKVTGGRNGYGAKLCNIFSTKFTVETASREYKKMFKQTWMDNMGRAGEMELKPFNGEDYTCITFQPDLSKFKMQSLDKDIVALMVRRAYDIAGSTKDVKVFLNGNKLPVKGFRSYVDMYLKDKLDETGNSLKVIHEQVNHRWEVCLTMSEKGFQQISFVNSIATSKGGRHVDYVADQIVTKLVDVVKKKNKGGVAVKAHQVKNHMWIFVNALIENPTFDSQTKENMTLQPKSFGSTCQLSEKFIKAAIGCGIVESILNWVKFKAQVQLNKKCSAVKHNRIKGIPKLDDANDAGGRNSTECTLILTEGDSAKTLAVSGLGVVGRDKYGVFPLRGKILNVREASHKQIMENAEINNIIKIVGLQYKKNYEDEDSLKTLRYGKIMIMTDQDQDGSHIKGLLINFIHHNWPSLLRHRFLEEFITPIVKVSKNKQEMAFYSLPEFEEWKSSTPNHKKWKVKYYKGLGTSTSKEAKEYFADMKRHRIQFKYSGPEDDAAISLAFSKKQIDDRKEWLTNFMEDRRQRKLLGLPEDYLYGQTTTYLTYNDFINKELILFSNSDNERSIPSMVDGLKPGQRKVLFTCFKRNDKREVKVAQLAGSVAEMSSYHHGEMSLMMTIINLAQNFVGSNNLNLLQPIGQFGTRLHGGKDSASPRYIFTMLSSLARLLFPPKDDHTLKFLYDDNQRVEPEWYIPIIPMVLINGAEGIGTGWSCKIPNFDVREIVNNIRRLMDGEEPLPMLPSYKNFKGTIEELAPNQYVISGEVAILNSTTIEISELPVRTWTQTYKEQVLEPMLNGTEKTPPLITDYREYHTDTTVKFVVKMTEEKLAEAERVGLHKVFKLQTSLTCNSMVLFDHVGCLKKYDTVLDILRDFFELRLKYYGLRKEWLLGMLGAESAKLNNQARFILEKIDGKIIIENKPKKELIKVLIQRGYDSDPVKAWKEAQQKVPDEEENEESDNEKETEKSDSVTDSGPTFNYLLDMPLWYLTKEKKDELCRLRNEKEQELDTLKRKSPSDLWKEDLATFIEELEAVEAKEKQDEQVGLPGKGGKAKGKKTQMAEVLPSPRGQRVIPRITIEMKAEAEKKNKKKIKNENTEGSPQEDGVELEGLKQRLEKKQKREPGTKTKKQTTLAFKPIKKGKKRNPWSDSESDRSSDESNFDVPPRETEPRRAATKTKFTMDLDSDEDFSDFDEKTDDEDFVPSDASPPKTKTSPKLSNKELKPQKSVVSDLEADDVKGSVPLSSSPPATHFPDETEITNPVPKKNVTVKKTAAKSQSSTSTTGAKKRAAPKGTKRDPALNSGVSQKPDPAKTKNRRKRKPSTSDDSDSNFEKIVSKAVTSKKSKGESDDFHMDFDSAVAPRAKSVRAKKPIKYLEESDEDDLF

HEK293 [8] = experiment: Induction of apoptosis in human HEK293 cells assessed as apoptotic cells at 35 uM after 48 hrs by propidium iodide staining-based FACS analysis (reference value: 4.88 +/- 0.8%); format: functional
HEK293 [9] = experiment: Induction of apoptosis in human HEK293 cells assessed as increase in PARP cleavage product at 15 to 25 uM after 48 hrs by Western blot analysis; format: functional, cell-based
Procedure, shortened: (§2)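 Whole-cell extracts from HEK 293 cells after 48 h at graded concentrations, Western blotted for caspase-3, Bax, Bcl-XL and PARP (cleaved 86 kDa fragment); β-actin as loading control.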

HEK293 [10] = experiment: Anticlonogenic activity against human HEK293 cells assessed as inhibition of colony formation of cells at 20 to 100 uM after 48 hrs by crystal violet staining; format: functional, cell-based; procedure, shortened: as §1
[11] = Cytotoxicity against human MCF10A cells assessed as cell survival at 100 uM after 48 hrs by MTT assay; format: cell-based, MCF-10A; conditions: read-out: Survival
[12] = molecular target: T1, DNA topoisomerase 2-alpha; experiment: Inhibition of etoposide poisoning activity against human recombinant DNA topoisomerase 2alpha assessed as enhancement of in relaxation of supercoiled plasmid pBR322 DNA at 100 uM after 30 mins by agarose gel electrophoresis
HEK293 [13] = experiment: Induction of apoptosis in human HEK293 cells assessed as decrease in Bcl-XL protein expression at 15 to 25 uM after 48 hrs by Western blot analysis; format: functional, cell-based; procedure, shortened: as §2
HEK293 [14] = experiment: Induction of apoptosis in human HEK293 cells assessed as apoptotic cells at 15 uM after 48 hrs by propidium iodide staining-based FACS analysis (reference value: 4.88 +/- 0.8%); format: functional
[15] = molecular target: T1, DNA topoisomerase 2-alpha; experiment: Inhibition of human topoisomerase 2 alpha-mediated unwinding of supercoiled DNA assessed as DNA intercalation at 100 uM by agarose gel electrophoresis
Procedure, shortened: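 250 ng negatively supercoiled E. coli plasmid incubated 20 min at 37 °C with 1 μg/mL ethidium bromide (intercalator control), 100 μM etoposide or test compound; run on 1% agarose in TAE without EtBr, then post-stained with 0.5 μg/mL EtBr; mobility retardation scored.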

HEK293 [16] = experiment: Induction of cell cycle arrest in human HEK293 cells assessed as accumulation at S phase at 35 uM after 48 hrs by propidium iodide staining-based FACS analysis (reference value: 16.91 +/- 1.0%); format: functional
HEK293 [17] = experiment: Induction of cell cycle arrest in human HEK293 cells assessed as accumulation at G2/M phase at 15 uM after 48 hrs by propidium iodide staining-based FACS analysis (reference value: 7.5 +/- 1.0%); format: functional
[18] = molecular target: T1, DNA topoisomerase 2-alpha; experiment: Inhibition of human topoisomerase 2 alpha-mediated decatenation of kDNA at 100 uM by agarose gel electrophoresis
Procedure, shortened: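 150 ng kDNA with 2–4 units purified human topo II and 100 μM compound in DMSO, buffer 0.5 M Tris-HCl pH 8, NaCl, MgCl2, DTT, BSA with ATP (stock buffer concentrations), 20 μL, 37 °C 30 min. Stopped with SDS, proteinase K 37 °C 15 min; 1% agarose in TAE with 0.5 μg/mL EtBr; bands quantified by densitometry; etoposide 100 μM as reference.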

[19] = molecular target: T1, DNA topoisomerase 2-alpha; experiment: Competitive inhibition of human topoisomerase-2 alpha-ATPase activity by Lineweaver-Burk assay in presence of 200 to 520 uM ATP
Procedure, shortened: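 Compound at 0, 50, 100, 150 μM, each with ATP at 200–520 μM; 20 min at 37 °C. Released phosphate read by malachite green at OD 620 nm; Lineweaver–Burk analysis, Ki from slope replot.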

HEK293 [20] = experiment: Induction of apoptosis in human HEK293 cells assessed as increase in Bax/Bcl-XL ratio at 15 to 25 uM after 48 hrs by Western blot analysis; format: functional, cell-based; procedure, shortened: as §2
[21] = molecular target: T1, DNA topoisomerase 2-alpha; experiment: Inhibition of etoposide poisoning activity against human recombinant DNA topoisomerase 2alpha assessed as enhancement of in relaxation of supercoiled plasmid pBR322 DNA at 200 uM after 30 mins by agarose gel electrophoresis
[22] = molecular target: T1, DNA topoisomerase 2-alpha; experiment: Inhibition of topoisomerase 2 alpha-mediated DNA relaxation activity in human HEK293 cells assessed as increase in supercoiled DNA at 35 uM […] by agarose gel electrophoresis; format: cell-based
HEK293 [23] = experiment: Induction of cell cycle arrest in human HEK293 cells assessed as accumulation at G2/M phase at 25 uM after 48 hrs by propidium iodide staining-based FACS analysis (reference value: 7.5 +/- 1.0%); format: functional
HEK293 [24] = experiment: Anticlonogenic activity against human HEK293 cells assessed as inhibition of colony formation of cells at 25 uM after 48 hrs by crystal violet staining; format: functional, cell-based
[25] = molecular target: T1, DNA topoisomerase 2-alpha; experiment: Inhibition of human topoisomerase 2 alpha-mediated decatenation of kDNA by agarose gel electrophoresis
Procedure, shortened: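 kDNA decatenation by hTopoIIα run at 10 to 100 μM compound under the standard decatenation conditions (37 °C, 30 min, agarose gel, densitometry); IC50 taken from the concentration–inhibition plot.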

Compound: CC(C)(C)Nc1c(-c2ccc(C(=O)O)cc2)nc2ccccn12
- Activity (HEK293 [1]): 34.64%
- Activity (HEK293 [2]): 21.52%
- Activity (HEK293 [3]): 36.64%
- Activity (HEK293 [4]): 14.16%
- Activity (HEK293 [5]): 27.46%
- Activity (HEK293 [6]): Active
- inhibition (INH) (Vero): Dose-dependent effect
- inhibition [7]: inactive
- Activity (HEK293 [8]): 49.29%
- Activity (HEK293 [9]): Active
- inhibition (HEK293 [10]): Dose-dependent effect
- viability at 48 h, 100 µM [11]: 75%
- inhibition [12]: inactive
- Activity (HEK293 [13]): Active
- Activity (HEK293 [14]): 24.61%
- inhibition [15]: inactive
- Activity (HEK293 [16]): 10.07%
- Activity (HEK293 [17]): 9.92%
- inhibition [18]: Active
- Ki [19]: 75 µM
- Activity (HEK293 [20]): Active
- inhibition [21]: inactive
- inhibition [22]: Active
- Activity (HEK293 [23]): 8.93%
- Activity (HEK293 [24]): Active
- IC50 [25]: 52.7 µM
